The source of these data is article PMC3559019 (Chemistry & biology, 2013).

As usually defined, the IC50 is the point on the concentration scale where inhibition reaches its midpoint.

One test concerns the target c-Src (Homo sapiens, UniProt P12931). Put plainly: In vitro kinase assay, c-Src. The test is classed as biochemical.
A further test deals with Nef dimerization (Human immunodeficiency virus type 1 group M subtype B, UniProt P03407). Briefly: BiFC assay for Nef dimerization in 293T cells. The test is classed as cell-based, HIV-1. The conditions noted are these: 1–6 μM, 48 h.
Chain of Nef dimerization (P03407 whole entry): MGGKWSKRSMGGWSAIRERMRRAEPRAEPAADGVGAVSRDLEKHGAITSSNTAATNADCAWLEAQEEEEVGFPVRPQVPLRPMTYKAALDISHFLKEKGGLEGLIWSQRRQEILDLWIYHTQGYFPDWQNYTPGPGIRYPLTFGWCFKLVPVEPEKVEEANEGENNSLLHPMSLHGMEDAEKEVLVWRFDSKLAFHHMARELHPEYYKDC
The target in the next test is Lck (Homo sapiens, UniProt P06239). Put plainly: In vitro kinase assay, Lck. The test is classed as biochemical.
Chain of Lck (P06239 whole entry, species assumed): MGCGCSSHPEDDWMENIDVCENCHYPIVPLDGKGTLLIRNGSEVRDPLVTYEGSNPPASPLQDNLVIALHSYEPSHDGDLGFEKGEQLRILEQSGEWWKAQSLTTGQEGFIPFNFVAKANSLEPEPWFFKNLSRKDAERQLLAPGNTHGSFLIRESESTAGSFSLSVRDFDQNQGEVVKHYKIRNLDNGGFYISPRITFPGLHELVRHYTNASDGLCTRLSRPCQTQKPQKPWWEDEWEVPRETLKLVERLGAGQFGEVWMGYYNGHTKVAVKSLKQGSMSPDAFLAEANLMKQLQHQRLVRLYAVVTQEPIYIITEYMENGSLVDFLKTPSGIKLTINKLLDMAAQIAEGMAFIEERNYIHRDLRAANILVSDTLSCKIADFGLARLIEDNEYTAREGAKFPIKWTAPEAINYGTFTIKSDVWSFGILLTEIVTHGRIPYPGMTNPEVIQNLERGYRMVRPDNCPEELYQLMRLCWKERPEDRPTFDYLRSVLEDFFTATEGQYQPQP
A further test has as its system HIV-1 NL4-3. Briefly: HIV-1 infectivity in TZM-bl reporter cells. The test is classed as cell-based. Conditions: luciferase 48 h.
In a further test the test system is SIV quasispecies ΔB670. Put plainly: SIV replication in CEM-174 cells. The test is classed as cell-based. Conditions: Simian immunodeficiency virus, CEM174, 120 h, read-out: IC50, SIV replication. The essentials: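 CEM-174 cells received test compound in DMSO over a range of concentrations, 1 h before infection with the pathogenic SIV quasispecies ΔB670. Replication was measured 5 d later as p27 Gag protein by ELISA.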

Test [1] relates to HIV-1 Nef Asn126 mutants (Ala, Leu, Gln). Put plainly: Surface plasmon resonance, Nef Asn126 mutants. The test is classed as binding. The conditions noted are these: SPR, B9 10 μM. A general note: In SPR one partner is held on a chip, and binding of the other changes the refractive index at the surface.
The test system of test [2] is Nef-dependent SFK activation. Briefly: Endogenous SFK activation in HIV-infected CEM-T4 cells. The test is classed as cell-based. The conditions noted are these: 1.0 μM. In outline:
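CEM-T4 cells (1 × 10^5) were infected with 50 pg p24 equivalents/ml wild-type HIV-1 NL4-3, ΔNef mutant or Nef chimeras in 10 ml, with test compound (1 μM) or DMSO carrier. Cells were lysed 8 days later and SFKs were immunoprecipitated with a pan-specific antibody. Immunoblots used an anti-pY418 activation-loop antibody. Lysates were blotted for Gag, Nef and actin (loading control). Uninfected cells were included.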

The subject of the next test is SIV ΔB670. Put plainly: SIV infectivity in TZM-bl reporter cells. The test is classed as cell-based. Conditions: Simian immunodeficiency virus, read-out: IC50, SIV infectivity. The essentials:
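TZM-bl reporter cells (2.5 × 10^4/well) were plated 8 h before infection to adhere. Test compound was pre-incubated with SIV ΔB670 for 4 h, then added to the cells (final 200 μl). After 48 h at 37 °C, cells were washed with PBS and lysed. Infectivity was read as luciferase luminescence.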

Test [3] concerns Nef-defective (ΔNef) HIV-1 NL4-3. Briefly: Nef-defective HIV-1 replication in CEM-T4 cells. The test is classed as cell-based.
A further test addresses Lyn (Homo sapiens, UniProt P07948). Briefly: In vitro kinase assay, Lyn. The test is classed as biochemical.

Chain of c-Src (P12931 whole entry, species assumed): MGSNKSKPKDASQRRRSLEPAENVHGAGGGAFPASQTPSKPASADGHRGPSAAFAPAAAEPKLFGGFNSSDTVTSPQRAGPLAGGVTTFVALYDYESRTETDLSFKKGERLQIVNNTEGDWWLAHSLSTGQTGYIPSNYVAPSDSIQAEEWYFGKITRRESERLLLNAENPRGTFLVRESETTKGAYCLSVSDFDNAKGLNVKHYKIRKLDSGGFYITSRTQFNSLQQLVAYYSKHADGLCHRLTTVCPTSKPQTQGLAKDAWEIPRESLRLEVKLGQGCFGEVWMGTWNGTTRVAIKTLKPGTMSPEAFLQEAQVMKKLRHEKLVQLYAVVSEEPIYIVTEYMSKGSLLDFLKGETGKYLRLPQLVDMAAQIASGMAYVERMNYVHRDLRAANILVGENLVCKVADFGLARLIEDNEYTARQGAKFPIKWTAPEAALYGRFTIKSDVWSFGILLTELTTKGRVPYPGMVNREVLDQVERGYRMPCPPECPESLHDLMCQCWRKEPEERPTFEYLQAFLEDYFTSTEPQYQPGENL
Chain of Lyn (P07948 whole entry, species assumed): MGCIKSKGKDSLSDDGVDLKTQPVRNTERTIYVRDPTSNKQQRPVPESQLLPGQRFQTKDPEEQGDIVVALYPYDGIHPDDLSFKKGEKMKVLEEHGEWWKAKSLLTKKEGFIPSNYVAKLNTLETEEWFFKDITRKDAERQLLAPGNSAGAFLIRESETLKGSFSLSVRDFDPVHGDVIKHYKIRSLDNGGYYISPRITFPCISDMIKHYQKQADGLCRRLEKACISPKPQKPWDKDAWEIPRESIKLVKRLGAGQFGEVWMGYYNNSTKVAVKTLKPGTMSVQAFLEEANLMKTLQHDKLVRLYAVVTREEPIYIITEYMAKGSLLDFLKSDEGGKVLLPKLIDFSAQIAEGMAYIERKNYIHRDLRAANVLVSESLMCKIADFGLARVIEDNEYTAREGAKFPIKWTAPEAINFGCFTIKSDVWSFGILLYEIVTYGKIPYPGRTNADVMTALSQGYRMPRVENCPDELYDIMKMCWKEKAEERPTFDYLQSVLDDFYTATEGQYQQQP

Consider `NC(=S)n1nc(-c2ccc([N+](=O)[O-])cc2)c(/N=N/c2cccc(Cl)c2)c1O` [B9, (E)-4-((3-chlorophenyl)diazenyl)-5-hydroxy-3-(4-nitrophenyl)-1H-pyrazole-1-carbothioamide], for which the IC50 is above 20000 nM on c-Src; above 20000 nM against Lck; around 1000 nM in the test on SIV quasispecies ΔB670; around 3000 nM in the test on SIV ΔB670; above 20000 nM on Lyn. The “Nef BiFC signal (Nef dimerization)” value at Nef dimerization was “concentration-dependent loss”. Further, the “Nef-mediated enhancement of HIV-1 infectivity” value in the test with HIV-1 NL4-3 is listed as “inhibited Nef-mediated enhancement of HIV-1 infectivity in a concentration-dependent manner”. Also, the “Binding to Nef Asn126 mutants” value in test [1] was “none of these mutants demonstrated detectable binding”. Moreover, the “Nef-dependent SFK activation (pY418)” value in [2] is “completely inhibited”. For the same compound, in test [3] (0.3 and 1.0 μM, 10 days), the “Effect on Nef-defective HIV replication (chimera experiment)” value was “no effect”. Besides, the “Effect on replication of Nef-defective HIV-1” value in test [3] (highest concentration tested 3.0 μM) was “unaffected”.
